Assay results reported in ChEMBL document CHEMBL5356993, “Novel pyrazolo[3,4-d]pyrimidine derivatives: design, synthesis, anticancer evaluation, VEGFR-2 inhibition, and antiangiogenic activity” (RSC Med Chem, 2023).

Columns and labels:
Format in all cases: functional
Conditions in all cases: read-out: GI
[1] = test system: COLO 205; assay: Antiproliferative activity against human COLO 205 cells assessed as cell growth inhibition at 10 uM incubated for 48 hrs by SRB assay relative to control
[2] = test system: MCF7; assay: Antiproliferative activity against human MCF7 cells assessed as cell growth inhibition at 10 uM incubated for 48 hrs by SRB assay relative to control
[3] = test system: SN12C; assay: Antiproliferative activity against human SN12C cells assessed as cell growth inhibition at 10 uM incubated for 48 hrs by SRB assay relative to control
[4] = test system: SNB-75; assay: Antiproliferative activity against human SNB-75 cells assessed as cell growth inhibition at 10 uM incubated for 48 hrs by SRB assay relative to control
How it was run: (§1)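 Cells pre-incubated 24 h at 37°C, 5% CO2, then exposed to compound (DMSO stock diluted in medium with 50 µg/mL gentamicin) for 48 h. Adherent cells fixed with cold TCA (final 10%, 60 min, 4°C); suspension cells fixed with 16% TCA final. Stained with 0.4% SRB in 1% acetic acid for 10 min, dye solubilized in 10 mM Trizma base, absorbance read at 515 nm. Growth calculated against time-zero and untreated control plates.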

[5] = test system: Malme-3M; assay: Antiproliferative activity against human Malme-3M cells assessed as cell growth inhibition at 10 uM incubated for 48 hrs by SRB assay relative to control
[6] = test system: PC-3; assay: Antiproliferative activity against human PC-3 cells assessed as cell growth inhibition at 10 uM incubated for 48 hrs by SRB assay relative to control
[7] = test system: NCI/ADR-RES; assay: Antiproliferative activity against human NCI-ADR-RES cells assessed as cell growth inhibition at 10 uM incubated for 48 hrs by SRB assay relative to control
[8] = test system: LOX IMVI; assay: Antiproliferative activity against human LOX IMVI cells assessed as cell growth inhibition at 10 uM incubated for 48 hrs by SRB assay relative to control
[9] = test system: MDA-MB-435; assay: Antiproliferative activity against human MDA-MB-435 cells assessed as cell growth inhibition at 10 uM incubated for 48 hrs by SRB assay relative to control
[10] = test system: CAKI-1; assay: Antiproliferative activity against human CAKI-1 cells assessed as cell growth inhibition at 10 uM incubated for 48 hrs by SRB assay relative to control
[11] = test system: SNB-19; assay: Antiproliferative activity against human SNB-19 cells assessed as cell growth inhibition at 10 uM incubated for 48 hrs by SRB assay relative to control; how it was run: as §1
[12] = test system: 786-0; assay: Antiproliferative activity against human 786-0 cells assessed as cell growth inhibition at 10 uM incubated for 48 hrs by SRB assay relative to control
[13] = test system: SF-268; assay: Antiproliferative activity against human SF-268 cells assessed as cell growth inhibition at 10 uM incubated for 48 hrs by SRB assay relative to control
[14] = test system: HCC 2998; assay: Antiproliferative activity against human HCC 2998 cells assessed as cell growth inhibition at 10 uM incubated for 48 hrs by SRB assay relative to control
[15] = test system: OVCAR-8; assay: Antiproliferative activity against human OVCAR-8 cells assessed as cell growth inhibition at 10 uM incubated for 48 hrs by SRB assay relative to control
[16] = test system: HCT-15; assay: Antiproliferative activity against human HCT-15 cells assessed as cell growth inhibition at 10 uM incubated for 48 hrs by SRB assay relative to control
[17] = test system: MOLT-4; assay: Antiproliferative activity against human MOLT-4 cells assessed as cell growth inhibition at 10 uM incubated for 48 hrs by SRB assay relative to control
[18] = test system: RPMI-8226; assay: Antiproliferative activity against human RPMI-8226 cells assessed as cell growth inhibition at 10 uM incubated for 48 hrs by SRB assay relative to control
[19] = test system: T47D; assay: Antiproliferative activity against human T47D cells assessed as cell growth inhibition at 10 uM incubated for 48 hrs by SRB assay relative to control; how it was run: as §1
[20] = test system: OVCAR-4; assay: Antiproliferative activity against human OVCAR-4 cells assessed as cell growth inhibition at 10 uM incubated for 48 hrs by SRB assay relative to control
[21] = test system: ACHN; assay: Antiproliferative activity against human ACHN cells assessed as cell growth inhibition at 10 uM incubated for 48 hrs by SRB assay relative to control
[22] = test system: HCT-116; assay: Antiproliferative activity against human HCT-116 cells assessed as cell growth inhibition at 10 uM incubated for 48 hrs by SRB assay relative to control
[23] = test system: K562; assay: Antiproliferative activity against human K562 cells assessed as cell growth inhibition at 10 uM incubated for 48 hrs by SRB assay relative to control
[24] = test system: NCI-H23; assay: Antiproliferative activity against human NCI-H23 cells assessed as cell growth inhibition at 10 uM incubated for 48 hrs by SRB assay relative to control
[25] = test system: EKVX; assay: Antiproliferative activity against human EKVX cells assessed as cell growth inhibition at 10 uM incubated for 48 hrs by SRB assay relative to control
[26] = test system: HOP-62; assay: Antiproliferative activity against human HOP-62 cells assessed as cell growth inhibition at 10 uM incubated for 48 hrs by SRB assay relative to control
[27] = test system: IGROV-1; assay: Antiproliferative activity against human IGROV-1 cells assessed as cell growth inhibition at 10 uM incubated for 48 hrs by SRB assay relative to control
[28] = test system: MDA-MB-468; assay: Antiproliferative activity against human MDA-MB-468 cells assessed as cell growth inhibition at 10 uM incubated for 48 hrs by SRB assay relative to control
[29] = test system: DU-145; assay: Antiproliferative activity against human DU-145 cells assessed as cell growth inhibition at 10 uM incubated for 48 hrs by SRB assay relative to control
[30] = test system: NCI-H322M; assay: Antiproliferative activity against human NCI-H322M cells assessed as cell growth inhibition at 10 uM incubated for 48 hrs by SRB assay relative to control
[31] = test system: BT-549; assay: Antiproliferative activity against human BT-549 cells assessed as cell growth inhibition at 10 uM incubated for 48 hrs by SRB assay relative to control
[32] = test system: NCI-H460; assay: Antiproliferative activity against human NCI-H460 cells assessed as cell growth inhibition at 10 uM incubated for 48 hrs by SRB assay relative to control
[33] = test system: A549; assay: Antiproliferative activity against human A549 cells assessed as cell growth inhibition at 10 uM incubated for 48 hrs by SRB assay relative to control
[34] = test system: UACC-62; assay: Antiproliferative activity against human UACC-62 cells assessed as cell growth inhibition at 10 uM incubated for 48 hrs by SRB assay relative to control; how it was run: as §1

| Compound | inhibition of growth at 10 µM [1] [%] | inhibition of growth at 10 µM [2] [%] | inhibition of growth at 10 µM [3] [%] | inhibition of growth at 10 µM [4] [%] | inhibition of growth at 10 µM [5] [%] | inhibition of growth at 10 µM [6] [%] | inhibition of growth at 10 µM [7] [%] | inhibition of growth at 10 µM [8] [%] | inhibition of growth at 10 µM [9] [%] | inhibition of growth at 10 µM [10] [%] | inhibition of growth at 10 µM [11] [%] | inhibition of growth at 10 µM [12] [%] | inhibition of growth at 10 µM [13] [%] | inhibition of growth at 10 µM [14] [%] | inhibition of growth at 10 µM [15] [%] | inhibition of growth at 10 µM [16] [%] | inhibition of growth at 10 µM [17] [%] | inhibition of growth at 10 µM [18] [%] | inhibition of growth at 10 µM [19] [%] | inhibition of growth at 10 µM [20] [%] | other results |
| --- | --- | --- | --- | --- | --- | --- | --- | --- | --- | --- | --- | --- | --- | --- | --- | --- | --- | --- | --- | --- | --- |
| Cc1nc2c(cnn2-c2ccccc2)c(=O)n1-c1ccc(NC(=O)c2ccc(Cl)cc2)cc1 | 18.8 | 46.8 | 17 | 27.5 | 33.3 | 36.7 | 44.5 | 33.4 | 30.2 | 29.7 | 16.3 | 20.3 | < 15 | 15.8 | 43.4 | 23.2 | 30.7 | 52.9 | 72.5 | 53.9 | inhibition of growth at 10 µM [21]: 32.6%; inhibition of growth at 10 µM [22]: 44.5%; inhibition of growth at 10 µM [23]: 61.3%; inhibition of growth at 10 µM [24]: 47.2%; inhibition of growth at 10 µM [25]: 68.5%; inhibition of growth at 10 µM [26]: 41.1%; inhibition of growth at 10 µM [27]: 21.3%; inhibition of growth at 10 µM [28]: 84.3%; inhibition of growth at 10 µM [29]: 17.8%; inhibition of growth at 10 µM [30]: < 15%; inhibition of growth at 10 µM [31]: 36%; inhibition of growth at 10 µM [32]: 28.8%; inhibition of growth at 10 µM [33]: 26.1%; inhibition of growth at 10 µM [34]: 32.2% |
| Cc1nc2c(cnn2-c2ccccc2)c(=O)n1-c1ccc(NC(=O)c2ccc([N+](=O)[O-])cc2)cc1 | 25.9 | 56.7 | 29 | 32.9 | 34 | 33.7 | 47.2 | 34.1 | 33.6 | 31.5 | 25.4 | 16.3 | < 15 | < 15 | 34.1 | 28.6 | 63.4 | 47.7 | 66.5 | 48.2 | inhibition of growth at 10 µM [21]: 39.6%; inhibition of growth at 10 µM [22]: 55.6%; inhibition of growth at 10 µM [23]: 68.8%; inhibition of growth at 10 µM [24]: 50.6%; inhibition of growth at 10 µM [25]: 69.3%; inhibition of growth at 10 µM [26]: < 15%; inhibition of growth at 10 µM [27]: 31.1%; inhibition of growth at 10 µM [28]: 68.6%; inhibition of growth at 10 µM [29]: 21%; inhibition of growth at 10 µM [30]: 17.2%; inhibition of growth at 10 µM [31]: 48.8%; inhibition of growth at 10 µM [32]: 26.4%; inhibition of growth at 10 µM [33]: 33%; inhibition of growth at 10 µM [34]: 39.6% |
